Experimental data taken from ChEMBL document CHEMBL1151442, “Genetic and phenotypic identification of fusidic acid-resistant mutants with the small-colony-variant phenotype in Staphylococcus aureus” (2007).
Activity calls are given as the source filed them. No cut-off for these calls is given here.

Legend:
Assay type in all cases: functional
Staphylococcus aureus [1] = assay: Antibacterial activity against fusidic acid-resistant Staphylococcus aureus AH197 harboring Leu456Phe mutation in fusA gene after 18 to 24 hrs by Etest strip assay
How it was run: (§1)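 Mutants of lab strain 8325-4 were selected on LA with FA 2 μg/ml for 48 h at 37°C and purified on selective medium. For the MIC, one colony was suspended in 0.9% NaCl to 0.5 McFarland and swabbed onto Mueller-Hinton agar. An Etest strip was applied and plates were incubated at 37°C for 18–24 h until the lawn was evident.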

Staphylococcus aureus [2] = assay: Antibacterial activity against fusidic acid-resistant Staphylococcus aureus AH198 harboring Gly452Ser mutation in fusA gene after 18 to 24 hrs by Etest strip assay; how it was run: as §1
Staphylococcus aureus [3] = assay: Antibacterial activity against fusidic acid-resistant Staphylococcus aureus AH201 harboring Gly452Cys mutation in fusA after 18 to 24 hrs by Etest strip assay; how it was run: as §1
Staphylococcus aureus [4] = assay: Antibacterial activity against fusidic acid-resistant Staphylococcus aureus AH206 harboring Arg464Ser mutation in fusA gene after 18 to 24 hrs by Etest strip assay; how it was run: as §1
Staphylococcus aureus [5] = assay: Antibacterial activity against fusidic acid-resistant Staphylococcus aureus AH190 harboring Arg464His mutation in fusA gene after 18 to 24 hrs by Etest strip assay; how it was run: as §1
Staphylococcus aureus [6] = assay: Antibacterial activity against fusidic acid-resistant Staphylococcus aureus AH187 harboring His457Tyr mutation in fusA gene after 18 to 24 hrs by Etest strip assay; how it was run: as §1
Staphylococcus aureus [7] = assay: Antibacterial activity against fusidic acid-resistant Staphylococcus aureus AH207 harboring Thr385Asn mutation in fusA gene after 18 to 24 hrs by Etest strip assay; how it was run: as §1
Staphylococcus aureus [8] = assay: Antibacterial activity against fusidic acid-resistant Staphylococcus aureus AH194 harboring Pro404Leu mutation in fusA gene after 18 to 24 hrs by Etest strip assay; how it was run: as §1
Staphylococcus aureus [9] = assay: Antibacterial activity against fusidic acid-resistant Staphylococcus aureus AH196 harboring Pro406Leu mutation in fusA gene after 18 to 24 hrs by Etest strip assay; how it was run: as §1
Staphylococcus aureus [10] = assay: Ratio of MIC for kanamycin-resistant Staphylococcus aureus harboring mutations in FusE gene to MIC for wild type kanamycin-susceptible Staphylococcus aureus AH001
Staphylococcus aureus [11] = assay: Ratio of MIC for kanamycin-resistant Staphylococcus aureus harboring mutations in FusA gene to MIC for wild type kanamycin-susceptible Staphylococcus aureus AH001

## GENTAMICIN
Staphylococcus aureus [1]
  Activity: Active
Staphylococcus aureus [2]
  Activity: Active
Staphylococcus aureus [3]
  Activity: Active
Staphylococcus aureus [4]
  Activity: Active
Staphylococcus aureus [5]
  Activity: Active
Staphylococcus aureus [6]
  Activity: Active
Staphylococcus aureus [7]
  Activity: Active
Staphylococcus aureus [8]
  Activity: Active
Staphylococcus aureus [9]
  Activity: Active
Staphylococcus aureus [10]
  fold change (FC): 4
Staphylococcus aureus [11]
  fold change (FC): 4
